Laboratory results as given in article PMC6800637 (Cell chemical biology, 2019).
Like-named read-outs stand apart in the source and are kept apart here.

Legend:
[1] = test system: NRF2; assay: ARE-luciferase NRF2 activation assay; type: cell-based; conditions: for Max. induction (fold): ARE-luciferase relative to vehicle control, MDA-MB-231
[2] = test system: MDA-MB-231 cells
[3] = test system: NRF2; assay: NRF2 ubiquitination assay; type: cell-based; conditions: MDA-MB-231 transfected with NRF2 and HA-Ubiquitin, 3 2.33 µM, 5 71.5 µM, 4 hours
[4] = test system: KEAP1; assay: NRF2 immunoblot in KEAP1-WT and KEAP1-/- cells; type: cell-based; conditions: for level of NRF2 in KEAP1-/- cells: KEAP1-/- MDA-MB-231, four hours; for level of NRF2 in WT cells: KEAP1-WT MDA-MB-231, four hours
[5] = test system: NRF2; assay: Real-time qRT-PCR of NRF2 and downstream genes; type: cell-based; conditions: MDA-MB-231, 16 hours
How it was run: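 MDA-MB-231 cells (6×10^5 per 35 mm dish) were treated 24 h after seeding with test compound for 16 h. Total RNA was TRIzol-extracted, and 1 µg was reverse-transcribed with M-MLV RT. SYBR Green qPCR: 95 °C 4 min, then 45 cycles of 95 °C 10 s and 60 °C 30 s. Values are normalised to GAPDH with untreated set to 1. Three runs in duplicate, mean ± SD, Student t-test.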

[6] = test system: KEAP1-WT; assay: Dual luciferase reporter assay and immunoblot, KEAP1-WT re-expressed; type: cell-based; conditions: KEAP1-/- MDA-MB-231 + KEAP1-WT, at EC50, 16 hours
How it was run: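 KEAP1−/− MDA-MB-231 cells (CRISPR-Cas9) were co-transfected with a KEAP1-WT expression vector plus NQO1-ARE firefly and TK-Renilla luciferase reporters. After 24 h, cells were treated with test compound for 16 h; controls were SFN (2 µM) and NaAsO2 (1 µM). Firefly activity is reported relative to Renilla (dual-luciferase), with an NRF2/KEAP1 immunoblot normalised to GAPDH. Mean ± SD of three independent experiments.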

[7] = test system: NRF2; assay: Immunoblot of NRF2 and downstream genes; type: cell-based; conditions: for protein level of NRF2 and downstream target genes AKR1C1, NQO-1, HO-1, GCLM: MDA-MB-231, indicated doses, 16 hours
How it was run: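 MDA-MB-231 cells were seeded at 6×10^5 per 35 mm dish and treated 24 h later with test compound. Treatment was either a dose series for 16 h, or 2.33 or 71.5 µM (per compound) for a time course up to 48 h. Lysates were made in Laemmli buffer, boiled 5 min and run on SDS-PAGE, then immunoblotted for NRF2, AKR1C1, NQO1, HO-1 and GCLM. Done in triplicate.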

[8] = test system: KEAP1-C151S; assay: Dual luciferase reporter assay and immunoblot, KEAP1-C151S re-expressed; type: cell-based; conditions: for KEAP1-Cys151 dependence of NRF2 activation: KEAP1-WT versus KEAP1-C151S, dual luciferase and immunoblot; for firefly luciferase induction in the presence of KEAP1-C151S: KEAP1-/- MDA-MB-231 + KEAP1-C151S, 5 at EC50, As 1 µM, 16 hours
[9] = test system: NRF2; assay: NRF2 protein half-life; type: cell-based
[10] = MDA-MB-231 ARE-luciferase cell line, 48 h, MTT
[11] = induction of ARE-luciferase, MDA-MB-231, 16 hours
[12] = MDA-MB-231, 71.5 µM, cycloheximide

Compound | Max. induction (fold) [1] [fold] | EC50 ([1]; Homo sapiens, MDA-MB-231, 16 h) [µM] | LD50 [48 h] [2, 10] [µM] | EC50 [1, 11] [µM] | LD50 [48 h] [2] [µM] | other results
CC(C)(C)c1cc(O)ccc1O [tBHQ, tert-butylhydroquinone, reference compound] | 2.2 | 2.43 ± 0.34 | 85.1 | – | – | –
15α-Hydroxy-15-deoxy-methylgeopyxin A [Compound 13] | 1.9 | – | – | 73.1 ± 0.87 | >128 | –
16,17-epoxymethylgeopyxin A [Compound 15] | 3.5 | – | – | 26.8 ± 4.08 | 115.11 ± 3.57 | –
C=C1C(=O)[C@]23C[C@H]1CC[C@H]2[C@]1(C)C(=O)CC[C@@](C)(C(=O)O)[C@H]1C[C@@H]3O [Compound 3, geopyxin C] | 2.1 | – | 51.29 ± 1.23 | 2.33 ± 0.35 | – | ubiquitylation of NRF2 [3]: largely fails to be ubiquitylated; level of NRF2 in KEAP1-/- cells [4]: failed to further activate; level of NRF2 in WT cells [4]: dose-dependent activation; mRNA level of NRF2 [5]: remained unchanged; mRNA levels of the downstream genes [5]: increased in a dose dependent manner; firefly luciferase induction in the presence of KEAP1-WT [6]: induced; time of peak NRF2 protein level ([7]; MDA-MB-231, 2.33 µM 3): 4 h; protein level of NRF2 and downstream target genes AKR1C1, NQO-1, HO-1, GCLM [7]: dose dependent increases; KEAP1-Cys151 dependence of NRF2 activation [8]: Cys151 dependent; half-life of NRF2 ([9]; MDA-MB-231, at EC50, cycloheximide, in words): increased the half-life
O=[As][O-].[Na+] [NaAsO2, Sodium (meta)arsenite, reference compound] | – | – | – | – | – | firefly luciferase induction in the presence of KEAP1-C151S [8]: induction
1-O-Acetyl-15α-hydroxy-15-deoxy-methylgeopyxin A [Compound 14] | 4.2 | – | – | 54.5 ± 5.1 | 123.63 ± 3.89 | –
C[C@]12[C@@H]3CC[C@@H]4C[C@]3(C(=O)[C@@H]4CO)[C@@H](O)C[C@@H]1[C@](C)(C(=O)O)CC[C@@H]2O [Compound 5, geopyxin F] | 3.0 | – | – | 71.5 ± 5.8 | >128 | ubiquitylation of NRF2 [3]: largely fails to be ubiquitylated; level of NRF2 in KEAP1-/- cells [4]: failed to further activate; level of NRF2 in WT cells [4]: dose-dependent activation; mRNA level of NRF2 [5]: remained unchanged; mRNA levels of the downstream genes [5]: increased in a dose dependent manner; firefly luciferase induction in the presence of KEAP1-WT [6]: induced; time course of NRF2 protein level ([7]; MDA-MB-231, 71.5 µM 5): continues to steadily rise all the way up to 48 hours; protein level of NRF2 and downstream target genes AKR1C1, NQO-1, HO-1, GCLM [7]: dose dependent increases; cellular toxicity [2]: no cellular toxicity; firefly luciferase induction in the presence of KEAP1-C151S [8]: induction; KEAP1-Cys151 dependence of NRF2 activation [8]: independent of KEAP1-Cys151; half-life of NRF2 [9]: increased the half-life; increase of half-life of NRF2 relative to compound 3 [9, 12]: more than 2 times; increase of half-life of NRF2 relative to untreated cells [9, 12]: more than 3 times
C[S+]([O-])CCCCN=C=S (centres unmarked) [SFN, sulforaphane, reference compound] | 1.9 | 0.97 ± 0.18 | – | – | – | ubiquitylation of NRF2 [3]: largely fails to be ubiquitylated; LD50 [48 h] ([2]; human, 48 h): 46.2 µM
C=C1C(=O)[C@]23C[C@H]1CC[C@H]2[C@]1(C)[C@@H](O)CC[C@@](C)(C(=O)OC)[C@H]1C[C@@H]3O [Compound 6, methylgeopyxin A] | 2.2 | 2.32 ± 0.17 | 8.69 ± 0.93 | – | – | –
C=C1C(=O)[C@]23C[C@H]1CC[C@H]2[C@]1(C)[C@@H](O)CC[C@@](C)(C(=O)O)[C@H]1C[C@@H]3O [Compound 1, geopyxin A] | 2.1 | 4.44 ± 0.41 | 60.36 ± 1.18 | – | – | –
16,17-dihydrogeopyxin A [Compound 16] | 1.6 | – | – | 70.4 ± 5.12 | >128 | –
